Test results: ChEMBL document CHEMBL1123302, “Antagonists of substance P. Further modifications of substance P antagonists obtained by replacing either positions 7, 9 or 7, 8 and 11 of SP with D-amino acid residues” (J Med Chem, 1986)
Values belong to the compound of their own block, whether it stands above or below them.

Columns and labels:
[1] = biological target: Substance-P receptor (Cavia porcellus) (UniProt P30547); assay: Antagonistic activity against Substance P(6-11) receptor in guinea pig ileum at concentration of 0.5 uM.; type: functional, tissue-based
Substance-P receptor (Cavia porcellus), sequence (P30547 whole entry): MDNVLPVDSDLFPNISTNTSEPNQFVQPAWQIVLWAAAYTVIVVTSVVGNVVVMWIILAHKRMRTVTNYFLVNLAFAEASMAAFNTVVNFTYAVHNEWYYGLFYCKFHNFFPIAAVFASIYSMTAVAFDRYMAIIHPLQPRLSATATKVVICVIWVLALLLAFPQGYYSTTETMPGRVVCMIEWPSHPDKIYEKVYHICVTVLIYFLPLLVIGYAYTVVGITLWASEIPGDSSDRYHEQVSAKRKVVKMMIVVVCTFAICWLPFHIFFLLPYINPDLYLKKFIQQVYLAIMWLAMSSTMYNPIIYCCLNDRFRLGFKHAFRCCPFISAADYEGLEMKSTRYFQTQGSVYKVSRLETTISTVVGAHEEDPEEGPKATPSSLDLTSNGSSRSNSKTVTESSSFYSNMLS
Procedure, shortened: (§1)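 Distal ileum from Dunkin-Hartley guinea pigs (300-350 g, both sexes), held in a 5-mL bath of Krebs solution at 37 °C gassed with 95% O2/5% CO2. Agonist dose-response curves ran on a 3-min cycle with 1-min contact, then washout. Dose ratio = agonist EC50 with antagonist / EC50 alone. At least two preparations per compound; ratios below two were taken as insignificant.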

[2] = biological target: Metabotropic glutamate receptor 3 (Rattus norvegicus) (UniProt P31422); assay: Antagonistic activity against Glutamate receptor in rat spinal cord at concentration of 50.0 uM.; type: functional, tissue-based
Metabotropic glutamate receptor 3 (Rattus norvegicus), sequence (P31422 23-879 limits assumed): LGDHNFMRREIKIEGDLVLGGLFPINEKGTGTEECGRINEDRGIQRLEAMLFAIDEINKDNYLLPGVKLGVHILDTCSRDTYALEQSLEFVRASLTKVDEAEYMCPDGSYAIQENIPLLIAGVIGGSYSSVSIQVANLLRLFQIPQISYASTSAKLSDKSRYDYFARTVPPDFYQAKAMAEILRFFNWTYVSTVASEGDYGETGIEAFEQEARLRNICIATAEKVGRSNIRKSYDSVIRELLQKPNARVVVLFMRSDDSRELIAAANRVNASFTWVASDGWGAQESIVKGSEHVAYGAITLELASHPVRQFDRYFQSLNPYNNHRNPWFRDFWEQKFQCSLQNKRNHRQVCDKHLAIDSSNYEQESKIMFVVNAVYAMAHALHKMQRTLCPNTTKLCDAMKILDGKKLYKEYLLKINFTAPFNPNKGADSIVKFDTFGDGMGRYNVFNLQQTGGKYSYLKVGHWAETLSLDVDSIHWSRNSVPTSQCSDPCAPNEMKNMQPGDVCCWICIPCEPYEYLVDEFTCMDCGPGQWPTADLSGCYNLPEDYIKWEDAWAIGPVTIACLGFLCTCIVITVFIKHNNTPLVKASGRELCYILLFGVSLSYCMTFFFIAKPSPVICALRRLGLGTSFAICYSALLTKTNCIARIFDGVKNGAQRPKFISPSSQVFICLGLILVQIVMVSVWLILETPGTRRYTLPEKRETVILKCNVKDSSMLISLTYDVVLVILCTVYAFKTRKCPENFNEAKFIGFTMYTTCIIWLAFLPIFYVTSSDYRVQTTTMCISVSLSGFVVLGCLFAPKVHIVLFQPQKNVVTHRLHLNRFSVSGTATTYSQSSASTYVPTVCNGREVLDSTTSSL
Procedure, shortened: (§2)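 Neonatal rat spinal cord, hemisected sagittally, superfused at 1 mL/min with oxygenated Krebs-Henseleit medium containing 0.5% urethane at room temperature. Agonists were given in 2-mL doses in the superfusate. Antagonist was superfused continuously for at least 15 min before agonist retesting. Read-out was ventral root depolarization (DC potential, ventral root vs cord body), measured as amplitude and area of response.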

[3] = biological target: Metabotropic glutamate receptor 3 (Rattus norvegicus) (UniProt P31422); assay: Antagonistic activity against Glutamate receptor in rat spinal cord at concentration of 1.0 uM.; type: functional, tissue-based; procedure, shortened: as §2
[4] = biological target: Substance-P receptor (Cavia porcellus) (UniProt P30547); assay: (§3) Antagonistic activity against Substance P receptor in guinea pig ileum at concentration of 5.0 uM.; type: functional, tissue-based; procedure, shortened: as §1
[5] = biological target: Substance-P receptor (Cavia porcellus) (UniProt P30547); assay: Antagonistic activity against Substance P receptor in guinea pig ileum at concentration of 1.0 uM.; type: functional, tissue-based; procedure, shortened: as §1
[6] = biological target: Substance-P receptor (Cavia porcellus) (UniProt P30547); assay: as §3; type: functional, tissue-based; procedure, shortened: as §1; remark: listed apart in the source
[7] = biological target: Substance-P receptor (Cavia porcellus) (UniProt P30547); assay: (§4) Antagonistic activity against Substance P receptor in guinea pig ileum at concentration of 10.0 uM.; type: functional, tissue-based; procedure, shortened: as §1
[8] = biological target: Metabotropic glutamate receptor 3 (Rattus norvegicus) (UniProt P31422); assay: Antagonistic activity against Glutamate receptor in rat spinal cord at concentration of 0.5 uM.; type: functional, tissue-based; procedure, shortened: as §2
[9] = biological target: Substance-P receptor (Cavia porcellus) (UniProt P30547); assay: Antagonistic activity against Substance P receptor in guinea pig ileum at concentration of 0.5 uM.; type: functional, tissue-based; procedure, shortened: as §1
[10] = biological target: Metabotropic glutamate receptor 3 (Rattus norvegicus) (UniProt P31422); assay: Antagonistic activity against Glutamate receptor in rat spinal cord at concentration of 10.0 uM.; type: functional, tissue-based; procedure, shortened: as §2
[11] = biological target: Substance-P receptor (Cavia porcellus) (UniProt P30547); assay: as §4; type: functional, tissue-based; procedure, shortened: as §1; remark: listed apart in the source
[12] = biological target: Substance-P receptor (Cavia porcellus) (UniProt P30547); assay: Antagonistic activity against Substance P(6-11) receptor in guinea pig ileum at concentration of 1.0 uM.; type: functional, tissue-based; procedure, shortened: as §1
[13] = biological target: Metabotropic glutamate receptor 3 (Rattus norvegicus) (UniProt P31422); assay: Antagonistic activity against Glutamate receptor in rat spinal cord at concentration of 5.0 uM.; type: functional, tissue-based; procedure, shortened: as §2
[14] = biological target: Substance-P receptor (Rattus norvegicus) (UniProt P14600); assay: Antagonistic activity against Substance P(6-11) receptor in rat spinal cord at concentration of 25 uM.
Substance-P receptor (Rattus norvegicus), sequence (P14600 whole entry, looked up): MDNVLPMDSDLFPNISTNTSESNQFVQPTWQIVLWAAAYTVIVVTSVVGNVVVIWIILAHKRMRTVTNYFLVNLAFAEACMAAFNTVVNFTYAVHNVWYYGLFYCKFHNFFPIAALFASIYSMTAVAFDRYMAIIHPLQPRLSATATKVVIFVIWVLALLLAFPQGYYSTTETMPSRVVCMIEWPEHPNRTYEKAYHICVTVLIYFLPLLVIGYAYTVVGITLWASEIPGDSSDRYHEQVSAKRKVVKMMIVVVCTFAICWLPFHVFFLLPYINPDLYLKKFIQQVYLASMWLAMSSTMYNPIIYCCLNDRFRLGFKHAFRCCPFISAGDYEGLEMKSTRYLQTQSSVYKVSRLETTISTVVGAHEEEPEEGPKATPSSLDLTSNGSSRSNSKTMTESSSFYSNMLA

[15] = biological target: Substance-P receptor (Cavia porcellus) (UniProt P30547); assay: In vitro inhibition of substance P induced contractions of the guinea pig ileum at 5 uM.; type: tissue-based
Procedure, shortened: (§5)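 Agonist (SP or SP(6-11)-hexapeptide) dose-response curves on a 3-min cycle with 1-min contact, then washout. Dose ratio = agonist EC50 with antagonist / EC50 alone. At least two preparations per compound; ratios below 2 taken as insignificant.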

[16] = biological target: Substance-P receptor (Cavia porcellus) (UniProt P30547); assay: In vitro inhibition of substance P (6-11) hexapeptide induced contractions of the guinea pig ileum at 5 uM.; type: tissue-based; procedure, shortened: as §5
[17] = biological target: Substance-P receptor (Rattus norvegicus) (UniProt P14600); assay: Antagonistic activity against Substance P receptor in rat spinal cord at concentration of 50 uM.
[18] = biological target: Substance-P receptor (Rattus norvegicus) (UniProt P14600); assay: Antagonistic activity against Substance P(6-11) receptor in rat spinal cord at concentration of 50 uM.
[19] = biological target: Substance-P receptor (Rattus norvegicus) (UniProt P14600); assay: Antagonistic activity against Substance P receptor in rat spinal cord at concentration of 25 uM.
[20] = biological target: Metabotropic glutamate receptor 3 (Rattus norvegicus) (UniProt P31422); assay: Antagonistic activity against Glutamate receptor in rat spinal cord at concentration of 50 uM.; type: functional, tissue-based; procedure, shortened: as §2
[21] = biological target: Substance-P receptor (Cavia porcellus) (UniProt P30547); assay: In vitro inhibition of substance P (6-11) hexapeptide induced contractions of the guinea pig ileum at 10 uM.; type: tissue-based; procedure, shortened: as §5
[22] = biological target: Substance-P receptor (Cavia porcellus) (UniProt P30547); assay: In vitro inhibition of substance P induced contractions of the guinea pig ileum at 10 uM.; type: tissue-based; procedure, shortened: as §5
[23] = biological target: Substance-P receptor (Cavia porcellus) (UniProt P30547); assay: Antagonistic activity against Substance P receptor in guinea pig ileum at concentration of 1 uM.; type: functional, tissue-based; procedure, shortened: as §1
[24] = biological target: Substance-P receptor (Rattus norvegicus) (UniProt P14600); assay: Antagonistic activity against Substance P(6-11) receptor in rat spinal cord at concentration of 20 uM.
[25] = biological target: Substance-P receptor (Cavia porcellus) (UniProt P30547); assay: Antagonistic activity against Substance P(6-11) receptor in guinea pig ileum at concentration of 1 uM.; type: functional, tissue-based; procedure, shortened: as §1
[26] = biological target: Substance-P receptor (Rattus norvegicus) (UniProt P14600); assay: Antagonistic activity against Substance P receptor in rat spinal cord at concentration of 20 uM.
[27] = biological target: Metabotropic glutamate receptor 3 (Rattus norvegicus) (UniProt P31422); assay: Antagonistic activity against Glutamate receptor in rat spinal cord at concentration of 20 uM.; type: functional, tissue-based; procedure, shortened: as §2

Activity [1]: 4.2 dose ratio | Change in amplitude response [2]: -25% | Change in amplitude response [3]: -12% | Activity [4]: 38 dose ratio | Activity [5]: 3.4 dose ratio | Activity [6]: 38 dose ratio | Activity [7]: 52 dose ratio | Change in amplitude response [8]: -7% | Activity [9]: 2.4 dose ratio | Change in amplitude response [10]: -31% | Activity [11]: 52 dose ratio | Activity [12]: 20.1 dose ratio | Change in amplitude response [13]: -23%
SMILES: COC(=O)[C@@H](CCSC)NC(=O)[C@@H](CC(C)C)SCCNC(=O)[C@@H](Cc1ccccc1)NC(=O)[C@H](Cc1ccccc1)NC(=O)[C@H](CCC(N)=O)NC(=O)[C@H](CCC(N)=O)NC(=O)[C@H]1CCCN1C(=O)[C@H](CCCCNC(=O)OCc1ccccc1)NC(=O)[C@H]1CCCN1C(=O)[C@H](CCCN=C(N)N)NC(=O)OCc1ccccc1

Change in amplitude response [3]: 0% | Change in amplitude response [8]: 6% | Change in amplitude response [10]: -35% | Change in amplitude response [13]: 0%
SMILES: COC(=O)[C@@H](CCSC)NC(=O)[C@H](CC(C)C)N(C)C(=O)CN(C)C(=O)[C@H](Cc1ccccc1)NC(=O)[C@@H](Cc1ccccc1)NC(=O)[C@H](CCC(N)=O)NC(=O)[C@H](CCC(N)=O)NC(=O)C1CCCN1C(=O)[C@H](CCCCNC(=O)OCc1ccccc1)NC(=O)C1CCCN1C(=O)[C@H](CCCN=C(N)N)NC(=O)OCc1ccccc1 (stereo in doubt)

Change in amplitude response [14]: -29% | Activity [15]: < 2 dose ratio | Activity [16]: < 2 dose ratio | Change in amplitude response [17]: -12% | Change in amplitude response [18]: -57% | Change in amplitude response [19]: 7% | Change in amplitude response [20]: -4% | Activity [21]: < 2 dose ratio | Activity [22]: < 2 dose ratio
SMILES: COC(=O)[C@@H](CCSC)NC(=O)[C@H](CC(C)C)NC(=O)CN(C)C(=O)[C@H](Cc1ccccc1)NC(=O)[C@@H](Cc1ccccc1)NC(=O)[C@H](CCC(N)=O)NC(=O)[C@H](CCC(N)=O)NC(=O)C1CCCN1C(=O)OC(C)(C)C (stereo in doubt)

Activity [23]: 3.1 dose ratio | Change in amplitude response [24]: -85% | Activity [15]: 2.8 dose ratio | Activity [25]: 3.1 dose ratio | Activity [16]: 5.1 dose ratio | Change in amplitude response [26]: 17% | Change in amplitude response [27]: -9%
SMILES: COC(=O)[C@H](CCSC)NC(=O)[C@H](CC(C)C)NC(=O)[C@@H](Cc1c[nH]c2ccccc12)NC(=O)[C@H](Cc1ccccc1)NC(=O)[C@@H](Cc1ccccc1)NC(=O)[C@H](CCCN=C(N)N)NC(=O)[C@H](CC(N)=O)NC(=O)[C@@H]1CCCN1C(=O)[C@H](CCCCNC(=O)OCc1ccccc1)NC(=O)[C@@H]1CCCN1C(=O)[C@H](CCCN=C(N)N)NC(=O)OC(C)(C)C
